According to ChEMBL document CHEMBL3588757, “Structure-based design, synthesis and biological testing of piperazine-linked bis-epipodophyllotoxin etoposide analogs” (Bioorg Med Chem, 2015):

Assays:
Type in all cases: functional
[1] = system: SF-295; experiment: Cytotoxicity against human SF295 cells assessed as cell growth at 0.5 uM by SRB assay; conditions: read-out: Activity
[2] = system: OVCAR-3; experiment: Cytotoxicity against human OVCAR3 cells assessed as cell growth at 0.005 uM by SRB assay; conditions: read-out: Activity
[3] = system: SW-620; experiment: Cytotoxicity against human SW620 cells by SRB assay
Outline: (§1)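 NCI-60 panel screen; 5-dose testing giving GI50 per cell line, plus a single 10 µM one-dose test. Method details not given beyond the NCI screen.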

[4] = system: UACC-257; experiment: Cytotoxicity against human UACC257 cells assessed as cell growth at 50 uM by SRB assay; conditions: read-out: Activity
[5] = system: OVCAR-5; experiment: Cytotoxicity against human OVCAR5 cells assessed as cell growth at 0.5 uM by SRB assay; conditions: read-out: Activity
[6] = system: RPMI-8226; experiment: Cytotoxicity against human RPMI8226 cells assessed as cell growth at 5 uM by SRB assay; conditions: read-out: Activity
[7] = system: MDA-MB-435; experiment: Cytotoxicity against human MDA-MB-435 cells assessed as cell growth at 0.5 uM by SRB assay; conditions: read-out: Activity
[8] = system: OVCAR-8; experiment: Cytotoxicity against human OVCAR8 cells by SRB assay; outline: as §1
[9] = system: M14; experiment: Cytotoxicity against human M14 cells assessed as cell growth at 5 uM by SRB assay; conditions: read-out: Activity
[10] = system: SK-MEL-28; experiment: Cytotoxicity against human SK-MEL-28 cells assessed as cell growth at 5 uM by SRB assay; conditions: read-out: Activity
[11] = system: MCF7; experiment: Cytotoxicity against human MCF7 cells assessed as cell growth at 0.5 uM by SRB assay; conditions: read-out: Activity
[12] = system: A549; experiment: Cytotoxicity against human A549/ATCC cells assessed as cell growth at 5 uM by SRB assay; conditions: read-out: Activity
[13] = system: ACHN; experiment: Cytotoxicity against human ACHN cells assessed as cell growth at 0.005 uM by SRB assay; conditions: read-out: Activity
[14] = system: CCRF-CEM; experiment: Cytotoxicity against human CCRF-CEM cells assessed as cell growth at 0.5 uM by SRB assay; conditions: read-out: Activity
[15] = system: OVCAR-3; experiment: Cytotoxicity against human OVCAR3 cells assessed as cell growth at 0.5 uM by SRB assay; conditions: read-out: Activity
[16] = system: IGROV-1; experiment: Cytotoxicity against human IGROV1 cells assessed as cell growth at 50 uM by SRB assay; conditions: read-out: Activity
[17] = system: U-251; experiment: Cytotoxicity against human U251 cells by SRB assay; outline: as §1
[18] = system: SNB-75; experiment: Cytotoxicity against human SNB75 cells assessed as cell growth at 0.5 uM by SRB assay; conditions: read-out: Activity
[19] = system: NCI-H322M; experiment: Cytotoxicity against human NCI-H322M cells assessed as cell growth at 5 uM by SRB assay; conditions: read-out: Activity
[20] = system: MDA-MB-468; experiment: Cytotoxicity against human MDA-MB-468 cells assessed as cell growth at 5 uM by SRB assay; conditions: read-out: Activity
[21] = system: HCC 2998; experiment: Cytotoxicity against human HCC2998 cells assessed as cell growth at 0.05 uM by SRB assay; conditions: read-out: Activity
Outline: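 Measured in the NCI-60 human tumour cell line panel using five-dose testing. Growth was recorded at each dose for each cell line, and a GI50 was derived for each line.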

[22] = system: A549; experiment: Cytotoxicity against human A549/ATCC cells by SRB assay
[23] = system: BT-549; experiment: Cytotoxicity against human BT549 cells assessed as cell growth at 50 uM by SRB assay; conditions: read-out: Activity
[24] = system: MDA-MB-231; experiment: Cytotoxicity against human MDA-MB-231/ATCC cells assessed as cell growth at 5 uM by SRB assay; conditions: read-out: Activity
[25] = system: MOLT-4; experiment: Cytotoxicity against human MOLT4 cells assessed as cell growth at 5 uM by SRB assay; conditions: read-out: Activity
[26] = system: SK-MEL-2; experiment: Cytotoxicity against human SK-MEL-2 cells by SRB assay; outline: as §1
[27] = system: TK-10; experiment: Cytotoxicity against human TK10 cells assessed as cell growth at 0.05 uM by SRB assay; conditions: read-out: Activity
[28] = system: KM12; experiment: Cytotoxicity against human KM12 cells assessed as cell growth at 0.5 uM by SRB assay; conditions: read-out: Activity
[29] = system: UACC-257; experiment: Cytotoxicity against human UACC257 cells assessed as cell growth at 0.05 uM by SRB assay; conditions: read-out: Activity
[30] = system: UACC-62; experiment: Cytotoxicity against human UACC62 cells assessed as cell growth at 0.05 uM by SRB assay; conditions: read-out: Activity
[31] = system: TK-10; experiment: Cytotoxicity against human TK10 cells assessed as cell growth at 0.005 uM by SRB assay; conditions: read-out: Activity
[32] = system: PC-3; experiment: Cytotoxicity against human PC3 cells assessed as cell growth at 5 uM by SRB assay; conditions: read-out: Activity
[33] = system: ACHN; experiment: Cytotoxicity against human ACHN cells assessed as cell growth at 5 uM by SRB assay; conditions: read-out: Activity
[34] = system: MDA-MB-435; experiment: Cytotoxicity against human MDA-MB-435 cells assessed as cell growth at 0.05 uM by SRB assay; conditions: read-out: Activity
[35] = system: NCI-H226; experiment: Cytotoxicity against human NCI-H226 cells assessed as cell growth at 50 uM by SRB assay; conditions: read-out: Activity
[36] = system: UACC-257; experiment: Cytotoxicity against human UACC257 cells assessed as cell growth at 0.5 uM by SRB assay; conditions: read-out: Activity
[37] = system: 786-0; experiment: Cytotoxicity against human 786-0 cells by SRB assay
[38] = system: U-251; experiment: Cytotoxicity against human U251 cells assessed as cell growth at 0.5 uM by SRB assay; conditions: read-out: Activity
[39] = system: SF-295; experiment: Cytotoxicity against human SF295 cells assessed as cell growth at 50 uM by SRB assay; conditions: read-out: Activity
[40] = system: MCF7; experiment: Cytotoxicity against human MCF7 cells assessed as cell growth at 0.05 uM by SRB assay; conditions: read-out: Activity
[41] = system: T47D; experiment: Cytotoxicity against human T47D cells assessed as cell growth at 50 uM by SRB assay; conditions: read-out: Activity
[42] = system: A498; experiment: Cytotoxicity against human A498 cells assessed as cell growth at 50 uM by SRB assay; conditions: read-out: Activity
[43] = Cytotoxicity against human NCI-ADR-RES cells assessed as cell growth at 5 uM by SRB assay; conditions: read-out: Activity
[44] = system: U-251; experiment: Cytotoxicity against human U251 cells assessed as cell growth at 5 uM by SRB assay; conditions: read-out: Activity
[45] = read-out: LC50 (the source's name)
[46] = read-out: pLC50 (the source's name) (converted)

COc1cc([C@@H]2c3cc4c(cc3[C@@H](NC(=O)CN3CCN(CCCCCCCCCCN5CCN(CC(=O)N[C@@H]6c7cc8c(cc7[C@@H](c7cc(OC)c(O)c(OC)c7)[C@H]7C(=O)OC[C@@H]76)OCO8)CC5)CC3)[C@H]3COC(=O)[C@H]23)OCO4)cc(OC)c1O
growth at 0.5 µM [1]: 61% | growth at 0.005 µM [2]: 100% | GI50 ([3]; read-out: GI50): 372 nM | CC50 [3, 45]: 3380 nM | TGI ([3]; read-out: TGI): 1330 nM | GI50 ([3]; read-out: pGI50 (converted)): 372 nM | CC50 [3, 46]: 3800 nM | TGI ([3]; read-out: pTGI (converted)): 1320 nM | growth at 50 µM [4]: -58% | growth at 0.5 µM [5]: 63% | growth at 5 µM [6]: -15% | growth at 0.5 µM [7]: 39% | GI50 ([8]; read-out: GI50): 514 nM | CC50 [8, 45]: > 50000 nM | TGI ([8]; read-out: TGI): 2200 nM | GI50 ([8]; read-out: pGI50 (converted)): 513 nM | CC50 [8, 46]: > 50100 nM | TGI ([8]; read-out: pTGI (converted)): 2190 nM | growth at 5 µM [9]: -36% | growth at 5 µM [10]: 64% | growth at 0.5 µM [11]: 30% | growth at 5 µM [12]: -29% | growth at 0.005 µM [13]: 100% | growth at 0.5 µM [14]: 4% | growth at 0.5 µM [15]: 63% | growth at 50 µM [16]: -41% | GI50 ([17]; read-out: GI50): 532 nM | CC50 [17, 45]: 23400 nM | TGI ([17]; read-out: TGI): 6270 nM | GI50 ([17]; read-out: pGI50 (converted)): 537 nM | CC50 [17, 46]: 23400 nM | TGI ([17]; read-out: pTGI (converted)): 6310 nM | growth at 0.5 µM [18]: 34% | growth at 5 µM [19]: -42% | growth at 5 µM [20]: -29% | growth at 0.05 µM [21]: 83% | GI50 ([22]; read-out: GI50): 17.2 nM | CC50 [22, 45]: > 50000 nM | TGI ([22]; read-out: TGI): 883 nM | GI50 ([22]; read-out: pGI50 (converted)): 17.4 nM | CC50 [22, 46]: > 50100 nM | TGI ([22]; read-out: pTGI (converted)): 891 nM | growth at 50 µM [23]: -26% | growth at 5 µM [24]: -45% | growth at 5 µM [25]: -46% | GI50 ([26]; read-out: GI50): 3960 nM | CC50 [26, 45]: 41000 nM | TGI ([26]; read-out: TGI): 13900 nM | GI50 ([26]; read-out: pGI50 (converted)): 3980 nM | CC50 [26, 46]: 40700 nM | TGI ([26]; read-out: pTGI (converted)): 13800 nM | growth at 0.05 µM [27]: 91% | growth at 0.5 µM [28]: 74% | growth at 0.05 µM [29]: 97% | growth at 0.05 µM [30]: 90% | growth at 0.005 µM [31]: 93% | growth at 5 µM [32]: 17% | growth at 5 µM [33]: -77% | growth at 0.05 µM [34]: 87% | growth at 50 µM [35]: -95% | growth at 0.5 µM [36]: 73% | GI50 ([37]; read-out: GI50): 209 nM | CC50 [37, 45]: 18700 nM | TGI ([37]; read-out: TGI): 2340 nM | GI50 ([37]; read-out: pGI50 (converted)): 209 nM | CC50 [37, 46]: 18600 nM | TGI ([37]; read-out: pTGI (converted)): 2340 nM | growth at 0.5 µM [38]: 51% | growth at 50 µM [39]: -44% | growth at 0.05 µM [40]: 61% | growth at 50 µM [41]: -40% | growth at 50 µM [42]: -97% | growth at 5 µM [43]: 53% | growth at 5 µM [44]: 9%
